In ChEMBL document CHEMBL3352321, “Design and total synthesis of Mannich derivatives of marine natural product lamellarin D as cytotoxic agents” (2014) one finds GI50 and inhibition data, which are given here for 13 compounds.

The term GI50 denotes the concentration at which growth is held to half of that of the control.

For one test, the system named is HT-29. Description: Antiproliferative activity against human HT-29 cells assessed as growth inhibition after 72 hrs by MTT assay. The following applies: HT-29, 72 h. It is filed as functional. A digest of the protocol:
(§1)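 ATCC-sourced cells seeded at 4000 per well and left 12 h, then medium exchanged for fresh medium carrying graded compound concentrations for 72 h. MTT (5 mg/mL, 10 µl) added for 3 h, formazan dissolved in DMSO, absorbance read at 540 nm. GI50 taken from dose-response curve; mean ± SEM of three independent experiments.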
(In general: Tetrazolium assays rely on reduction of a dye to a coloured formazan, in cell work by metabolically active cells.)

A further test concerns MDA-MB-231. Nature of the test: Antiproliferative activity against human MDA-MB-231 cells assessed as growth inhibition after 72 hrs by MTT assay. Conditions: MDA-MB-231, 72 h. The test is classed as functional. The procedure, abridged: as §1
In another test the test system is HepG2. Nature of the test: Antiproliferative activity against human HepG2 cells assessed as growth inhibition after 72 hrs by MTT assay. The test is classed as functional. Conditions: HepG2, 72 h. The procedure, abridged: as §1
Test [1] deals with T1, DNA topoisomerase (Bos taurus) (UniProt A0JN73).
T1 sequence (whole entry): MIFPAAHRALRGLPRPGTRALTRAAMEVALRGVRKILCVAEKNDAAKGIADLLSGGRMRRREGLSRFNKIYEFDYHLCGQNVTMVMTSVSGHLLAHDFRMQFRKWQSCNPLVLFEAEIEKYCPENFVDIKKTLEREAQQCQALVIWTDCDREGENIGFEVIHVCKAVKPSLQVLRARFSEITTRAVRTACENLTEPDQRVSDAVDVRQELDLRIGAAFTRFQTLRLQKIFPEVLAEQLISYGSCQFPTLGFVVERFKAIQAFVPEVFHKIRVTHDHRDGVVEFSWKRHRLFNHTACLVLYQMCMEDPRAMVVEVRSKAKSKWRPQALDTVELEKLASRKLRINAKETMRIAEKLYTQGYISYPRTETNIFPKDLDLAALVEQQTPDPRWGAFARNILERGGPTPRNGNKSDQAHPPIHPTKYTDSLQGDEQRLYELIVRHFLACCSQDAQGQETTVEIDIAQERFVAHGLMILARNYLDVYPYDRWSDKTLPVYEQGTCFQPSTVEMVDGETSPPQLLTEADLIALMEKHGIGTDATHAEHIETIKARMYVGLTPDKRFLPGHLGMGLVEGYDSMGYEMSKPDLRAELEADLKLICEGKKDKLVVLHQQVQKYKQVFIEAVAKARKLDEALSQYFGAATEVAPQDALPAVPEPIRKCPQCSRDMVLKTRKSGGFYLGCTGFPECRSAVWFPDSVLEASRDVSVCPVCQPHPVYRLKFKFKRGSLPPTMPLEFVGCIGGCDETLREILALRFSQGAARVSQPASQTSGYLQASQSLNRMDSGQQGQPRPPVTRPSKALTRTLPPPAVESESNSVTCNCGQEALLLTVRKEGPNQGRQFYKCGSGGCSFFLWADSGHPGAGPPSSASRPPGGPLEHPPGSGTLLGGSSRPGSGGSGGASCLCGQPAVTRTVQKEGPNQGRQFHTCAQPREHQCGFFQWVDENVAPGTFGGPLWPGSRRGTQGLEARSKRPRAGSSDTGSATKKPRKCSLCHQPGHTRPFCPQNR
Description: Inhibition of calf thymus Topoisomerase 1-mediated relaxation of supercoiled pBR322 DNA at 100 uM after 30 mins by gel electrophoresis. The procedure, abridged: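 Supercoiled pBR322 DNA incubated with 1 unit calf thymus topoisomerase I, with or without compound at 100 µM, 30 min at 37 °C. Stopped with 10% SDS, run on 1% agarose gel, stained 15 min with DNA gel stain and imaged under UV. Controls without enzyme included.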

In another test the test system is K562. Nature of the test: Antiproliferative activity against human K562 cells assessed as growth inhibition after 72 hrs by MTT assay. It is filed as functional. Conditions: K562, 72 h. A digest of the protocol: as §1

The source made the active and inactive calls. The rule behind the calls is not given here.

In the case of `COc1cc(-c2c3n(c4c(=O)oc5cc(O)c(OC)cc5c24)CCc2cc(O)c(OC)cc2-3)ccc1O`, the GI50 in the test with HT-29 is 40.8 µM; with MDA-MB-231, 17.9 µM; in the test on HepG2 it was 2.14 µM; in the test on K562, 1.61 µM. Also, in test [1], the inhibition result is “inactive”.
The corresponding values for `CCN(CC)Cc1c(O)c(OC)cc2c1oc(=O)c1c2c(-c2ccc(O)c(OC)c2)c2c3cc(OC)c(O)cc3ccn21` are 2.52 µM, 5.78 µM, 5.04 µM, 1.04 µM and “Active”.
The corresponding values for `COc1cc(-c2c3c4cc(OC)c(O)c(CN5CCCCC5)c4oc(=O)c3n3ccc4cc(O)c(OC)cc4c23)ccc1O` are 2.5 µM, 7.25 µM, 6.99 µM, 1.95 µM and “Active”.
Regarding `CCCN(CCC)Cc1c(O)c(OC)cc2c1oc(=O)c1c2c(-c2ccc(O)c(OC)c2)c2c3cc(OC)c(O)cc3ccn21`, the GI50 was 2.92 µM with HT-29, 9.75 µM in the test with MDA-MB-231, 6.83 µM in the test with HepG2 and 2.37 µM with K562. In addition, in test [1], the inhibition entry was “Active”.
`COc1cc(-c2c3c4cc(OC)c(O)cc4oc(=O)c3n3ccc4c(CN5CCOCC5)c(O)c(OC)cc4c23)ccc1O`: the GI50 with HT-29 was 13 µM; with MDA-MB-231, 19.9 µM; in the test on HepG2 it was 4.47 µM; in the test on K562, 2.84 µM. In addition, in test [1], the inhibition entry is “Active”.
The corresponding values for `COc1cc(-c2c3c4cc(OC)c(O)cc4oc(=O)c3n3ccc4c(CN(C)C)c(O)c(OC)cc4c23)ccc1O` are 15 µM, 13.1 µM, 6.37 µM, 1.34 µM and “Active”.
Take `COc1cc(-c2c3c4cc(OC)c(O)c(CN(C)C)c4oc(=O)c3n3ccc4cc(O)c(OC)cc4c23)ccc1O`: the GI50 in the test on HT-29 is 5.46 µM; in the test on MDA-MB-231, 3.3 µM; in the test with HepG2 it was 2.63 µM; in the test on K562, 0.43 µM. For the same compound, the inhibition entry in test [1] is “inactive”.
The like results for `COc1cc2c(cc1O)oc(=O)c1c2c(-c2cc(CN(C)C)c(O)c(OC)c2)c2c3cc(OC)c(O)cc3ccn21` were, in that order, 6.41 µM, 3.98 µM, 30.1 µM, 1.85 µM and “inactive”.
For `CCCN(CCC)Cc1c(O)c(OC)cc2c1oc(=O)c1c2c(-c2ccc(O)c(OC)c2)c2c3cc(OC)c(O)c(CN(C)C)c3ccn21`, the GI50 with HT-29 is 2.83 µM; in the test with MDA-MB-231, 6.15 µM; in the test on HepG2 it was 15.8 µM; with K562, 7.16 µM. Moreover, the inhibition result in test [1] is “Active”.
The like results for `COc1cc(-c2c3c4cc(OC)c(O)c(CN(C)C)c4oc(=O)c3n3ccc4c(CN(C)C)c(O)c(OC)cc4c23)ccc1O` were, in that order, 5.68 µM, 9.89 µM, more than 50 µM, 9.62 µM and “Active”.
The like results for `COc1cc(-c2c3c4cc(OC)c(O)c(CN5CCOCC5)c4oc(=O)c3n3ccc4cc(O)c(OC)cc4c23)ccc1O` were, in that order, 2.64 µM, 4.87 µM, 3.69 µM, 2.25 µM and “Active”.
As to `COc1cc(-c2c3c4cc(OC)c(O)cc4oc(=O)c3n3ccc4c(CN5CCCCC5)c(O)c(OC)cc4c23)ccc1O`, the GI50 in the test on HT-29 is 18.3 µM; in the test with MDA-MB-231 it was 33.1 µM; in the test with HepG2 it was 21.3 µM; with K562 it was 9.94 µM. Besides, the inhibition result in test [1] was “Active”.
For the compound `COc1cc(-c2c3c4cc(OC)c(O)cc4oc(=O)c3n3ccc4cc(O)c(OC)cc4c23)ccc1O` [LAMELLARIN D], the GI50 is 4.47 µM in the test on HT-29, 0.32 µM with MDA-MB-231, 0.09 µM in the test with HepG2 and 0.08 µM in the test on K562. In test [1], the inhibition result was “Active”.
